The nature of data set [1]: folding enthalpy; higher = less favourable; fluorescence melt of hairpins on a sequencing array, two-state fit. Particulars: sodium 0.088 M. The gist of the method:
(§1)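 Melting temperature and folding enthalpy were obtained by bootstrapped two-state fitting. Fits used Cy3 fluorescence of library hairpins with annealed Cy3 and quencher oligos on a sequenced MiSeq flow cell, imaged in 50 mM Na-HEPES pH 8.0, 25 mM NaCl in 2.5 °C steps up to 60 °C and normalised to pre-quench Cy3 and control constructs. Four replicates were combined by inverse-variance weighting, and fitted temperatures were raised by 9.35 °C to match UV melts.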

A short description of data set [2]: melting temperature; fluorescence melt of hairpins on a sequencing array, two-state fit, raised by 9.35 °C to match UV melts. Particulars: sodium 0.088 M. The gist of the method: as §1

With GATCAGGAGCTGATC ((((((...)))))), the folding enthalpy in data set [1] is -32.3 kcal/mol. Besides, the Tm in data set [2] was 46.5 °C.
Consider GATCAGGATCCTGATC ((((((....)))))), for which the folding enthalpy in data set [1] was -53.1 kcal/mol. Besides, the Tm in data set [2] is 54.3 °C.
As to GATCAGGCCCCTGATC ((((((....)))))), the folding enthalpy in data set [1] was -46.1 kcal/mol. Moreover, the Tm in data set [2] was found to be 53.1 °C.
The corresponding values for GATCAGGCGCCTGATC ((((((....)))))) are -52.1 kcal/mol and 60.8 °C.
The corresponding values for GATCAGGCGTCTGATC ((((((....)))))) are -39.3 kcal/mol and 51 °C.
Take GATCAGGCTACTGATC ((((((....)))))): the folding enthalpy in data set [1] is -43.8 kcal/mol. Moreover, the Tm in data set [2] came out at 57.4 °C.
Consider GATCAGGGAAACCCGATC ((((.((....)).)))), for which the folding enthalpy in data set [1] was -26.1 kcal/mol. The Tm in data set [2] was determined as 43 °C.
Consider GATCAGGGAAACCTGATC (((((((....))))))), for which the folding enthalpy in data set [1] was -41.8 kcal/mol. Further, the Tm in data set [2] is 59 °C.
For GATCAGGTCCTGATC ((((((...)))))), in that order: -35.2 kcal/mol and 51.9 °C.
As to GATCAGGTCGCTGATC ((((((....)))))), the folding enthalpy in data set [1] is -43 kcal/mol. Besides, the Tm in data set [2] worked out at 53.3 °C.
For GATCAGGTGACTGATC ((((((....)))))), in that order: -46.4 kcal/mol and 54.9 °C.
For GATCAGGTGGCTGATC ((((((....)))))), in that order: -31.6 kcal/mol and 50.5 °C.
For GATCAGTACACTGATC ((((((....)))))), in that order: -36.4 kcal/mol and 54.7 °C.
Consider GATCAGTACCCTGATC ((((((....)))))), for which the folding enthalpy in data set [1] is -35.6 kcal/mol. Besides, the Tm in data set [2] was 49.4 °C.
The corresponding values for GATCAGTACCTGATC ((((((...)))))) are -44.9 kcal/mol and 48.9 °C.
For the sequence GATCAGTATACTGATC ((((((....)))))), the folding enthalpy in data set [1] is -45 kcal/mol. For the same sequence, the Tm in data set [2] came to 54.3 °C.
Take GATCAGTCATCTGATC ((((((....)))))): in data set [1], the folding enthalpy was -35.4 kcal/mol. Further, in data set [2], the Tm came to 51.1 °C.
For GATCAGTCCCTGATC ((((((...)))))), in that order: -46.5 kcal/mol and 50.3 °C.
As for GATCAGTCCTCTGATC ((((((....)))))), in data set [1], the folding enthalpy is -39.7 kcal/mol. Moreover, the Tm in data set [2] was found to be 51.1 °C.
Take GATCAGTCGGCTGATC ((((((....)))))): in data set [1], the folding enthalpy was -46.8 kcal/mol. For the same sequence, the Tm in data set [2] stood at 51.5 °C.
For GATCAGTCTACTGATC ((((((....)))))), the folding enthalpy in data set [1] was -49.8 kcal/mol. Moreover, the Tm in data set [2] amounted to 54.2 °C.
As for GATCAGTGCGCTGATC ((((((....)))))), the folding enthalpy in data set [1] was -44.1 kcal/mol. In addition, the Tm in data set [2] amounted to 56.6 °C.
As to GATCAGTGTGCTGATC ((((((....)))))), the folding enthalpy in data set [1] was -52.8 kcal/mol. Besides, the Tm in data set [2] came to 56.6 °C.
As to GATCAGTTATCTGATC ((((((....)))))), the folding enthalpy in data set [1] is -34.2 kcal/mol. Moreover, the Tm in data set [2] worked out at 52.1 °C.
The corresponding values for GATCAGTTCTCTGATC ((((((....)))))) are -42.1 kcal/mol and 52.1 °C.
For GATCAGTTGACTGATC ((((((....)))))), the folding enthalpy in data set [1] was -37.3 kcal/mol. For the same sequence, the Tm in data set [2] worked out at 53.5 °C.
Regarding GATCAGTTGCTGATC ((((((...)))))), the folding enthalpy in data set [1] was -34.1 kcal/mol. Besides, in data set [2], the Tm came out at 48.8 °C.
For GATCATAAGCATGATC ((((((....)))))), in that order: -31.5 kcal/mol and 46.5 °C.
The corresponding values for GATCATAAGTATGATC ((((((....)))))) are -33.6 kcal/mol and 47.7 °C.
For GATCATACGGATGATC ((((((....)))))), in that order: -39.6 kcal/mol and 47.1 °C.
With GATCATAGTATGATC ((((((...)))))), the folding enthalpy in data set [1] was -35.6 kcal/mol. Also, the Tm in data set [2] was 47.2 °C.
In the case of GATCATAGTGATGATC ((((((....)))))), the folding enthalpy in data set [1] is -36.5 kcal/mol. In data set [2], the Tm was determined as 47.3 °C.
The corresponding values for GATCATAGTTATGATC ((((((....)))))) are -40 kcal/mol and 48.2 °C.
The corresponding values for GATCATATATATGATC ((((((....)))))) are -42 kcal/mol and 48.8 °C.
For GATCATATCCATGATC ((((((....)))))), in that order: -35.8 kcal/mol and 47.4 °C.
Take GATCATATGGATGATC ((((((....)))))): the folding enthalpy in data set [1] is -28.1 kcal/mol. Besides, the Tm in data set [2] is 46.1 °C.
As for GATCATATGTATGATC ((((((....)))))), in data set [1], the folding enthalpy was -41.6 kcal/mol. Besides, in data set [2], the Tm came to 48.6 °C.
The corresponding values for GATCATCACAATGATC ((((((....)))))) are -44.1 kcal/mol and 47.7 °C.
For the sequence GATCATCACATGATC ((((((...)))))), the folding enthalpy in data set [1] was -36.7 kcal/mol. Also, the Tm in data set [2] came to 49.1 °C.
Turning to GATCATCAGATGATC ((((((...)))))), the folding enthalpy in data set [1] was -35.1 kcal/mol. The Tm in data set [2] was found to be 44.5 °C.
For GATCATCAGCATGATC ((((((....)))))), in that order: -22.3 kcal/mol and 45 °C.
For GATCATCAGGATGATC ((((((....)))))), in that order: -36 kcal/mol and 50.6 °C.
For GATCATCCACATGATC ((((((....)))))), in that order: -34.7 kcal/mol and 46.4 °C.
Turning to GATCATCCCTATGATC ((((((....)))))), in data set [1], the folding enthalpy is -37.4 kcal/mol. For the same sequence, the Tm in data set [2] is 47.5 °C.
As to GATCATCCGCATGATC ((((((....)))))), the folding enthalpy in data set [1] was -35.9 kcal/mol. The Tm in data set [2] is 47.8 °C.
In the case of GATCATCCTCATGATC ((((((....)))))), the folding enthalpy in data set [1] is -33.4 kcal/mol. Also, the Tm in data set [2] is 45.7 °C.
Turning to GATCATCCTTATGATC ((((((....)))))), in data set [1], the folding enthalpy is -37 kcal/mol. In data set [2], the Tm amounted to 46.3 °C.
With GATCATCGCATGATC ((((((...)))))), the folding enthalpy in data set [1] is -31.4 kcal/mol. In data set [2], the Tm turned out to be 49.6 °C.
For the sequence GATCATCTGAATGATC ((((((....)))))), the folding enthalpy in data set [1] was -33.6 kcal/mol. In addition, in data set [2], the Tm came out at 46.3 °C.
The corresponding values for GATCATCTGTATGATC ((((((....)))))) are -36.2 kcal/mol and 47.1 °C.
On to GATCATGAGATGATC ((((((...)))))), for which, in data set [1], the folding enthalpy is -32.5 kcal/mol. Besides, the Tm in data set [2] is 43.4 °C.
GATCATGAGGATGATC ((((((....)))))): in data set [1], the folding enthalpy was -38.4 kcal/mol. Moreover, the Tm in data set [2] was determined as 43.7 °C.
Turning to GATCATGATATGATC ((((((...)))))), in data set [1], the folding enthalpy is -31.3 kcal/mol. Also, in data set [2], the Tm stood at 48.4 °C.
Regarding GATCATGATTATGATC ((((((....)))))), in data set [1], the folding enthalpy was -29.5 kcal/mol. Moreover, in data set [2], the Tm came to 47.5 °C.
The corresponding values for GATCATGCAAATGATC ((((((....)))))) are -39.7 kcal/mol and 55.4 °C.
For GATCATGCAGATGATC ((((((....)))))), in that order: -39.3 kcal/mol and 51.4 °C.
Regarding GATCATGCCGATGATC ((((((....)))))), the folding enthalpy in data set [1] is -40.8 kcal/mol. Also, the Tm in data set [2] was found to be 49.5 °C.
In the case of GATCATGCGAATGATC ((((((....)))))), the folding enthalpy in data set [1] was -46.8 kcal/mol. In addition, in data set [2], the Tm was 53.8 °C.
Consider GATCATGCGTATGATC ((((((....)))))), for which, in data set [1], the folding enthalpy is -39 kcal/mol. In addition, the Tm in data set [2] came to 48.3 °C.
For GATCATGCTCATGATC ((((((....)))))), in that order: -44.1 kcal/mol and 51.3 °C.
The corresponding values for GATCATGGAAACATGGTC ((.((((....)))).)) are -25.8 kcal/mol and 46.6 °C.
The corresponding values for GATCATGGCCATGATC ((((((....)))))) are -49.5 kcal/mol and 56.3 °C.
Turning to GATCATGGTGATGATC ((((((....)))))), the folding enthalpy in data set [1] is -39.4 kcal/mol. In data set [2], the Tm was determined as 49 °C.
The corresponding values for GATCATGGTTATGATC ((((((....)))))) are -40.7 kcal/mol and 48.3 °C.
For GATCATGTAAATGATC ((((((....)))))), in that order: -38.9 kcal/mol and 56.6 °C.
GATCATGTATATGATC ((((((....)))))): the folding enthalpy in data set [1] is -41.7 kcal/mol. The Tm in data set [2] worked out at 55.3 °C.
For GATCATGTCGATGATC ((((((....)))))), in that order: -37.1 kcal/mol and 51 °C.
For GATCATGTCTATGATC ((((((....)))))), in that order: -38.9 kcal/mol and 53.1 °C.
The corresponding values for GATCATTAAATGATC ((((((...)))))) are -28.6 kcal/mol and 44 °C.
In the case of GATCATTAACATGATC ((((((....)))))), the folding enthalpy in data set [1] was -28.6 kcal/mol. The Tm in data set [2] was determined as 44.7 °C.
For GATCATTACTATGATC ((((((....)))))), the folding enthalpy in data set [1] is -41.7 kcal/mol. Besides, in data set [2], the Tm was 48.6 °C.
Regarding GATCATTCCCATGATC ((((((....)))))), the folding enthalpy in data set [1] was -42.6 kcal/mol. In addition, the Tm in data set [2] turned out to be 46.8 °C.
As for GATCATTCCGATGATC ((((((....)))))), in data set [1], the folding enthalpy is -41.3 kcal/mol. Further, in data set [2], the Tm is 49.1 °C.
With GATCATTCGAATGATC ((((((....)))))), the folding enthalpy in data set [1] was -46.8 kcal/mol. Also, the Tm in data set [2] turned out to be 50.5 °C.
For GATCATTCTCATGATC ((((((....)))))), in that order: -32.8 kcal/mol and 47.1 °C.
Consider GATCATTGACATGATC ((((((....)))))), for which, in data set [1], the folding enthalpy was -24.1 kcal/mol. Besides, the Tm in data set [2] turned out to be 43.6 °C.

Values taken from the array DNA melting data of Ke et al. (doi:10.1101/2024.01.08.574731).
